Active and inactive are the calls of the source.
Tests used:
[1] = molecular target: T1, Adrenergic receptor alpha-1 (Rattus norvegicus, UniProt P15823+P23944+P43140); assay: Displacement of [3H]prazosin from alpha1 adrenoceptor in rat cerebral cortex after 30 mins by microbeta scintillation counting; assay type: tissue-based
T1 sequence (P15823 whole entry): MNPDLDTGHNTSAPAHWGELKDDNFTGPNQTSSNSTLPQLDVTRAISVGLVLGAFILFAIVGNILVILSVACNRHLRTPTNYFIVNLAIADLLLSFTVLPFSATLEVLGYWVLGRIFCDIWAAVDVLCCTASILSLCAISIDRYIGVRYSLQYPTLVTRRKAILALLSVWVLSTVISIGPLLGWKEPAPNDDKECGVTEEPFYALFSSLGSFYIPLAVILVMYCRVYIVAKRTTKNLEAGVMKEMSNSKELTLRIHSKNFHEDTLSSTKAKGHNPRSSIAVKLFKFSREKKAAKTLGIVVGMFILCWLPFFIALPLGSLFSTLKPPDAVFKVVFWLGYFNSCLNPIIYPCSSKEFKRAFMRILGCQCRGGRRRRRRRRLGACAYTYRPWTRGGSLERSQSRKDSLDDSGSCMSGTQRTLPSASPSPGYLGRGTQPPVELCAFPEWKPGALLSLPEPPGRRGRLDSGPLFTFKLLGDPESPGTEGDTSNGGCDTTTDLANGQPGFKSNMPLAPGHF
T1 sequence (P23944 whole entry): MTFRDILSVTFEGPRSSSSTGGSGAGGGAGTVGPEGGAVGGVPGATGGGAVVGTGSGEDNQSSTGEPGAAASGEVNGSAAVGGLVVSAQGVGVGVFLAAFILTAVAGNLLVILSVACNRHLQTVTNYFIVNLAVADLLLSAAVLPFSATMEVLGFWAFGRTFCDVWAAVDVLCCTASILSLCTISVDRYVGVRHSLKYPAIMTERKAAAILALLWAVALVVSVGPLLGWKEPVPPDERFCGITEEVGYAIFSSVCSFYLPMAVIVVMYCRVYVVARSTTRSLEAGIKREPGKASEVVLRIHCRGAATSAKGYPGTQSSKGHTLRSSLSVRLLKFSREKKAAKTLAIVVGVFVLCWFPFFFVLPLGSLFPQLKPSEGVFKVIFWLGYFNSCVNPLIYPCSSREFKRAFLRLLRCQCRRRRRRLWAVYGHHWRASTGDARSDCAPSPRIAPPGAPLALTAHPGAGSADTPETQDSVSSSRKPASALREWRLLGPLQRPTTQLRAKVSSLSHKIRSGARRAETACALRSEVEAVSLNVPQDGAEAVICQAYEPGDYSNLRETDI
T1 sequence (P43140 whole entry): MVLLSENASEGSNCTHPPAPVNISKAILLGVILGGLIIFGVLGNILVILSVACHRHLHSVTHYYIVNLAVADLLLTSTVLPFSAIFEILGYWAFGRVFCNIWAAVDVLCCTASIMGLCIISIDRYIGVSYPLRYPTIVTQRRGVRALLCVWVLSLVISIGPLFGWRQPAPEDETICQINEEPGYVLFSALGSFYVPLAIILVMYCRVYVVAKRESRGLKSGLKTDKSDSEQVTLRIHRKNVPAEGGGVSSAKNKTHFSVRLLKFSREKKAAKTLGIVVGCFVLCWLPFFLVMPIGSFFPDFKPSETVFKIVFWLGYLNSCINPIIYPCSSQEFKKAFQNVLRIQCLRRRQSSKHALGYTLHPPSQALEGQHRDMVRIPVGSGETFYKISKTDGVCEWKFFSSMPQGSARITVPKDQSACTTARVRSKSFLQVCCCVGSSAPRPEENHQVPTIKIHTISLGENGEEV
Outline: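 Rat cerebral cortex homogenised in ice-cold 50 mM Tris-HCl (pH 7.6 at 25 °C), washed twice at 20000×g and resuspended at 10 mg wet weight/ml. Incubated with [3H]prazosin (19.5 Ci/mmol) and test compound for 30 min at 25 °C. Nonspecific binding defined with 10 µM phentolamine. GF/B filtration, scintillation counting, three-parameter logistic competition fit.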

Rattus norvegicus [2] = assay: Antiarrhythmic activity in dosed Wistar rat assessed as protection against barium chloride-induced fibrillation administered 15 mins prior to barium chloride-challenge; assay type: functional
Outline: (§1)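 Szekeres model in male Wistar rats. Activity is gradual disappearance of arrhythmia with restored sinus rhythm; protection against disturbances and death scored. Groups of 6 animals.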

Rattus norvegicus [3] = assay: Cardiotoxicity in Wistar rat assessed as effect on QRS interval at 10 mg/kg, iv after 1 min; assay type: toxicity, organism-based; parameters: dose 10 mg/kg, route intravenous; details: in vivo
Outline: (§2)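 Male Wistar rats (180–250 g), anaesthetised with thiopental 60 mg/kg ip. Standard lead II ECG recorded at 50 mm/s just before dosing and at 1, 5 and 15 min after. Heart rate and P–Q, Q–T and QRS intervals were read. n=6 per group, mean ± SEM, one-way ANOVA.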

Rattus norvegicus [4] = assay: Antiarrhythmic activity in Wistar rat assessed as effect on heart beat at 10 mg/kg, iv after 5 mins; assay type: functional; outline: as §2
Rattus norvegicus [5] = assay: Antiarrhythmic activity in Wistar rat assessed as protection against adrenaline-induced extrasystoles at 2.5 to 10 mg/kg, iv administered 15 mins prior to adrenaline-challenge; assay type: functional, organism-based; details: Heart
Outline: (§3)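 Szekeres model in male Wistar rats anaesthetised with thiopental (60 mg/kg ip). Test compound given iv in water (2.5–10 mg/kg) 15 min before adrenaline 20 µg/kg iv. Scored for extrasystoles, bigeminy and mortality; activity means no premature beats and inhibited arrhythmia versus controls.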

Rattus norvegicus [6] = assay: Antiarrhythmic activity in iv dosed Wistar rat assessed as protection against barium chloride-induced extrasystoles administered 15 mins prior to barium chloride-challenge; assay type: functional; outline: as §1
Rattus norvegicus [7] = assay: Hypotensive activity in normotensive Wistar rat assessed as decrease in diastolic blood pressure at 2.5 to 10 mg/kg, iv after 1 min measured up to 60 mins; assay type: organism-based, Artery; parameters: dose 2.5-10 mg/kg, route intravenous; details: in vivo
Outline: (§4)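 Right carotid artery cannulated with heparin-saline-filled tubing for blood pressure recording. After 5 min stabilisation, compound injected iv into the caudal vein (2.5–10 mg/kg, 1 ml/kg). Systolic and diastolic pressure followed for 60 min. n=6 per group, mean ± SEM, one-way ANOVA.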

Rattus norvegicus [8] = assay: Antiarrhythmic activity in Wistar rat assessed as effect on heart beat at 10 mg/kg, iv after 1 min; assay type: functional; outline: as §2
Rattus norvegicus [9] = assay: Cardiotoxicity in Wistar rat assessed as effect on Q-T interval at 10 mg/kg, iv after 1 min; assay type: toxicity, organism-based; parameters: dose 10 mg/kg, route intravenous; details: in vivo; outline: as §2
Rattus norvegicus [10] = assay: Cardiotoxicity in Wistar rat assessed as effect on P-Q interval at 10 mg/kg, iv after 15 mins; assay type: toxicity, organism-based; parameters: dose 10 mg/kg, route intravenous; details: in vivo, 0.25 h; outline: as §2
Rattus norvegicus [11] = assay: Hypotensive activity in normotensive Wistar rat assessed as decrease in diastolic blood pressure at 2.5 to 10 mg/kg, iv at 1 min; assay type: organism-based, Artery; parameters: dose 2.5-10 mg/kg, route intravenous; details: in vivo; outline: as §4
Rattus norvegicus [12] = assay: Hypotensive activity in normotensive Wistar rat assessed as decrease in systolic blood pressure at 2.5 to 10 mg/kg, iv at 1 min; assay type: organism-based, Artery; parameters: dose 2.5-10 mg/kg, route intravenous; details: in vivo; outline: as §4
Rattus norvegicus [13] = assay: Antiarrhythmic activity in iv dosed barium chloride-induced Wistar rat arrhythmia model assessed as protection against mortality administered 15 mins prior to barium chloride-challenge; assay type: functional; details: Heart
Outline: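 Male Wistar rats (180–250 g), groups of 6. Activity criterion: gradual disappearance of arrhythmia and restoration of sinus rhythm; protection against heart disturbances and death scored.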

Rattus norvegicus [14] = assay: Cardiotoxicity in Wistar rat assessed as effect on P-Q interval at 10 mg/kg, iv after 1 min; assay type: toxicity, organism-based; parameters: dose 10 mg/kg, route intravenous; details: in vivo; outline: as §2
Rattus norvegicus [15] = assay: Cardiotoxicity in Wistar rat assessed as effect on Q-T interval at 10 mg/kg, iv after 15 mins; assay type: toxicity, organism-based; parameters: dose 10 mg/kg, route intravenous; details: in vivo, 0.25 h; outline: as §2
Rattus norvegicus [16] = assay: Antiarrhythmic activity in Wistar rat assessed as effect on heart beat at 10 mg/kg, iv after 15 mins; assay type: functional; outline: as §2
Rattus norvegicus [17] = assay: Cardiotoxicity in Wistar rat assessed as effect on P-Q interval at 10 mg/kg, iv after 5 mins; assay type: toxicity, organism-based; parameters: dose 10 mg/kg, route intravenous; details: in vivo; outline: as §2
Rattus norvegicus [18] = assay: Cardiotoxicity in Wistar rat assessed as effect on Q-T interval at 10 mg/kg, iv after 5 mins; assay type: toxicity, organism-based; parameters: dose 10 mg/kg, route intravenous; details: in vivo; outline: as §2
Rattus norvegicus [19] = assay: Cardiotoxicity in Wistar rat assessed as effect on QRS interval at 10 mg/kg, iv after 5 mins; assay type: toxicity, organism-based; parameters: dose 10 mg/kg, route intravenous; details: in vivo; outline: as §2
Rattus norvegicus [20] = assay: Cardiotoxicity in Wistar rat assessed as effect on QRS interval at 10 mg/kg, iv after 15 mins; assay type: toxicity, organism-based; parameters: dose 10 mg/kg, route intravenous; details: in vivo, 0.25 h; outline: as §2
Rattus norvegicus [21] = assay: Antiarrhythmic activity in iv dosed Wistar rat assessed as protection against adrenaline-induced arrhythmia administered 15 mins prior to adrenaline-challenge; assay type: functional; details: Heart; outline: as §3
Rattus norvegicus [22] = assay: Hypotensive activity in normotensive Wistar rat assessed as decrease in systolic blood pressure at 2.5 to 10 mg/kg, iv after 1 min measured up to 60 mins; assay type: organism-based, Artery; parameters: dose 2.5-10 mg/kg, route intravenous; details: in vivo; outline: as §4
Rattus norvegicus [23] = assay: Antiarrhythmic activity in Wistar rat assessed as protection against adrenaline-induced bigeminy at 2.5 to 10 mg/kg, iv administered 15 mins prior to adrenaline-challenge; assay type: functional, organism-based; details: Heart; outline: as §3

Ki [1] [nM] | pKi [1] | SMILES | Activity (Rattus norvegicus [2]; Heart) | Activity (Rattus norvegicus [3]) [ms] | Activity (Rattus norvegicus [4]) [min⁻¹] | Activity (Rattus norvegicus [6]; Heart) | Activity (Rattus norvegicus [7]) | Activity (Rattus norvegicus [8]) [min⁻¹] | Activity (Rattus norvegicus [9]) [ms] | Activity (Rattus norvegicus [10]) [ms] | Activity (Rattus norvegicus [11]) | Activity (Rattus norvegicus [12]) | Activity (Rattus norvegicus [14]) [ms] | Activity (Rattus norvegicus [15]) [ms] | Activity (Rattus norvegicus [16]) [min⁻¹] | Activity (Rattus norvegicus [17]) [ms] | Activity (Rattus norvegicus [18]) [ms] | Activity (Rattus norvegicus [19]) [ms] | Activity (Rattus norvegicus [20]) [ms] | Activity (Rattus norvegicus [22]) | also measured
412.9 | 6.38 | COc1ccccc1N1CCN(CCCN2C(=O)N(C)C(=O)C2(c2ccccc2)c2ccccc2)CC1.Cl | – | – | – | – | – | – | – | – | – | – | – | – | – | – | – | – | – | – | –
401.2 | 6.4 | CCOc1ccccc1N1CCN(CCCN2C(=O)N(C(C)C(=O)OC)C(=O)C2(c2ccccc2)c2ccccc2)CC1.Cl (stereo not given) | – | – | – | – | – | – | – | – | – | – | – | – | – | – | – | – | – | – | –
– | – | CCOc1ccccc1N1CCN(CC(O)CN2C(=O)N(C)C(=O)C2(c2ccccc2)c2ccccc2)CC1.Cl (racemic) | inactive | 18 | 241 | inactive | Toxic | 246 | 109 | 79 | Toxic | Toxic | 75 | 118 | 242 | 79 | 114 | 16 | 17 | Toxic | Activity (Rattus norvegicus [5]): Active; Activity (Rattus norvegicus [13]): inactive; ED50 (Rattus norvegicus [21]): 0.33 mg/kg; Activity (Rattus norvegicus [23]): Active
– | – | COC(=O)CN1C(=O)N(CC(O)CN2CCN(c3ccccc3OC)CC2)C(c2ccccc2)(c2ccccc2)C1=O.Cl (racemic) | inactive | 20 | 262 | inactive | Non-toxic | 268 | 98 | 63 | Toxic | Toxic | 64 | 74 | 261 | 63 | 76 | 18 | 17 | Non-toxic | Activity (Rattus norvegicus [5]): Active; Activity (Rattus norvegicus [13]): inactive; ED50 (Rattus norvegicus [21]): 0.69 mg/kg; Activity (Rattus norvegicus [23]): Active
– | – | C=CC(C(=O)OC)N1C(=O)N(CC(O)CN2CCN(c3ccccc3OC)CC2)C(c2ccccc2)(c2ccccc2)C1=O.Cl (racemic) | inactive | 25 | 294 | inactive | – | 261 | 82 | 56 | – | – | 56 | 71 | 291 | 57 | 78 | 23 | 25 | – | Activity (Rattus norvegicus [13]): inactive
542.3 | 6.27 | CN1C(=O)N(CC(O)CN2CCN(c3ccccc3)CC2)C(c2ccccc2)(c2ccccc2)C1=O.Cl (racemic) | – | 23 | 260 | – | Non-toxic | 270 | 109 | 59 | Toxic | Toxic | 66 | 74 | 263 | 59 | 79 | 20 | 18 | Non-toxic | –
3300 | 5.48 | COC(=O)CN1C(=O)N(CC(O)CN2CCN(c3ccccc3F)CC2)C(c2ccccc2)(c2ccccc2)C1=O.Cl (racemic) | – | 17 | 256 | – | Non-toxic | 284 | 86 | 58 | Toxic | Toxic | 66 | 71 | 281 | 61 | 82 | 17 | 15 | Non-toxic | –

SMILES | Ki [1] [nM] | pKi [1] | Activity (Rattus norvegicus [2]; Heart) | Activity (Rattus norvegicus [3]) [ms] | Activity (Rattus norvegicus [4]) [min⁻¹] | Activity (Rattus norvegicus [6]; Heart) | Activity (Rattus norvegicus [7]) | Activity (Rattus norvegicus [8]) [min⁻¹] | Activity (Rattus norvegicus [9]) [ms] | Activity (Rattus norvegicus [10]) [ms] | Activity (Rattus norvegicus [11]) | Activity (Rattus norvegicus [12]) | Activity (Rattus norvegicus [14]) [ms] | Activity (Rattus norvegicus [15]) [ms] | Activity (Rattus norvegicus [16]) [min⁻¹] | Activity (Rattus norvegicus [17]) [ms] | Activity (Rattus norvegicus [18]) [ms] | Activity (Rattus norvegicus [19]) [ms] | Activity (Rattus norvegicus [20]) [ms] | Activity (Rattus norvegicus [22]) | also measured
CN1C(=O)N(CC(O)CN2CCN(c3ccccc3Cl)CC2)C(c2ccccc2)(c2ccccc2)C1=O.Cl (racemic) | 483 | 6.32 | – | 17 | 278 | – | – | 279 | 83 | 60 | – | – | 60 | 72 | 303 | 60 | 76 | 16 | 16 | – | Activity (Rattus norvegicus [2]): >50%; Activity (Rattus norvegicus [6]): >50%
